Measurements as given in PMC9722545 (Structure (London, England : 1993), 2022).

Columns and labels:
CDK2 and CDK1 = conditions: no cyclins present; ref Wood et al., 2019; cited from earlier work
[1] = tested on: tumor cell lines harbouring FBXW7−/− mutations; conditions: FBXW7−/− versus FBXW7 wild-type tumor cell lines; ref O’Brien et al. (2022); cited from earlier work
CDK2 Gly11Glu (G11E) = CDK2 Gly11Glu (G11E) (Homo sapiens, UniProt P24941, G11E); test: ITC binding of OTS964 to CDK2 Gly11Glu
Procedure, shortened: (§1)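 Human CDK2 (res. 1–298, wild-type or point mutant) is expressed as a GST-PreScission fusion with yeast CAK1 in E. coli BL21(DE3), then tag-cleaved and gel-filtered, with no cyclin. ITC at 25°C in 25 mM HEPES pH 7.5, 250 mM NaCl, 1 mM DTT, 2.0% DMSO: 2250 μM test compound into 150 μM kinase, 38×1 μL injections 180 s apart.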

CDK7 = conditions: KINOMEscan panel of CDKs; ref Lin et al., 2019; cited from earlier work
CDK2-cyclin A Wild-type = CDK2-cyclin A Wild-type (Homo sapiens, UniProt P24941); test: ITC binding of OTS964 to CDK2-cyclin A wild-type; conditions: for Kd: mean ± SD
CDK2 Wild-type = CDK2 Wild-type (Homo sapiens, UniProt P24941); test: ITC binding of OTS964 to CDK2 wild-type
Procedure, shortened: as §1

CDK2 Phe80Met (F80M) = CDK2 Phe80Met (F80M) (Homo sapiens, UniProt P24941, F80M); test: ITC binding of OTS964 to CDK2 Phe80Met
Procedure, shortened: as §1

[2] = molecular target: CDK2-cyclin A Phe80Met (F80M) (Homo sapiens, UniProt P24941, F80M); test: ITC binding of OTS964 to CDK2 Phe80Met-cyclin A
CDK11 Gly223Ser = CDK11 Gly223Ser (Homo sapiens, UniProt P21127, G579S); test: ITC binding of OTS964 to CDK11 Gly223Ser
CDK2 Ala144Gly (A144G) = CDK2 Ala144Gly (A144G) (Homo sapiens, UniProt P24941, A144G); test: ITC binding of OTS964 to CDK2 Ala144Gly
Procedure, shortened: as §1

CDK11 G223A/E89G/M160F = CDK11 G223A/E89G/M160F (Homo sapiens, UniProt P21127, E445G/G579A/M516F); test: ITC binding of OTS964 to CDK11 triple mutant
CDK11 Glu89Gly (E89G) = CDK11 Glu89Gly (E89G) (Homo sapiens, UniProt P21127, E445G); test: ITC binding of OTS964 to CDK11 Glu89Gly
[3] = molecular target: CDK11 Wild-type (CDK11B residues 72–380) (Homo sapiens, UniProt P21127); test: ITC binding of OTS964 to CDK11 wild-type
CDK11 Met160Phe (M160F) = CDK11 Met160Phe (M160F) (Homo sapiens, UniProt P21127, M516F); test: ITC binding of OTS964 to CDK11 Met160Phe
other CDKs = conditions: ref Lin et al., 2019, cited from earlier work
[4] = molecular target: CDK2-cyclin A Ala144Gly (A144G) (Homo sapiens, UniProt P24941, A144G); test: ITC binding of OTS964 to CDK2 Ala144Gly-cyclin A
[5] = molecular target: CDK2-cyclin A Gly11Glu (G11E) (Homo sapiens, UniProt P24941, G11E); test: ITC binding of OTS964 to CDK2 Gly11Glu-cyclin A
CDK11 Gly223Ala (G223A) = CDK11 Gly223Ala (G223A) (Homo sapiens, UniProt P21127, G579A); test: ITC binding of OTS964 to CDK11 Gly223Ala
[6] = ITC, CDK2 wild-type with cyclin A
[7] = ITC, CDK2 Phe80Met with cyclin A
[8] = ITC, CDK2 Ala144Gly with cyclin A
[9] = ITC, CDK2 Gly11Glu with cyclin A

Sequence of CDK11 Wild-type (CDK11B residues 72–380) (P21127 428-736): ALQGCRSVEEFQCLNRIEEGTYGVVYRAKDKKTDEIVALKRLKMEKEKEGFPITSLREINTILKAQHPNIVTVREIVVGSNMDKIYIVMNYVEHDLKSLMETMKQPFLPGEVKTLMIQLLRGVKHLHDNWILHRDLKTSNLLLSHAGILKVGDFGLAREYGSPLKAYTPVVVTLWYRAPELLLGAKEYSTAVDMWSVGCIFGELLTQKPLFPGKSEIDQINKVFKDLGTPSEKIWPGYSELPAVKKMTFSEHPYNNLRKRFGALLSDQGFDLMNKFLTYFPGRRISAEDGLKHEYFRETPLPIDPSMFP
Sequence of CDK11 Met160Phe (M160F) (P21127 428-736 M516F): as the sequence (P21127 428-736) above, with M89F counted along it
Sequence of CDK11 Gly223Ala (G223A) (P21127 428-736 G579A): as the sequence (P21127 428-736) above, with G152A counted along it
Sequence of CDK11 G223A/E89G/M160F (P21127 428-736 E445G/M516F/G579A): as the sequence (P21127 428-736) above, with E18G, M89F, G152A counted along it
Sequence of CDK11 Glu89Gly (E89G) (P21127 428-736 E445G): as the sequence (P21127 428-736) above, with E18G counted along it
Sequence of CDK11 Gly223Ser (P21127 428-736 G579S): as the sequence (P21127 428-736) above, with G152S counted along it

**Q.** Which “difference in affinity between CDK2 and CDK1” value (CDK2 and CDK1) does the source give for `Cc1ncc(-c2ccnc(Nc3ccc(S(C)(=O)=O)cc3)n2)n1C(C)C` [AZD5438] here?
**A.** Its value is ~ 170 X.

**Q.** Which “sensitivity to OTS964 treatment” value [1] does the source give for `Cc1cc(O)c(-c2ccc(C(C)CN(C)C)cc2)c2c1[nH]c(=O)c1sccc12` (stereo not drawn) [OTS964] here?
**A.** Its value is “more sensitive”.

**Q.** And the Kd (CDK2 Gly11Glu (G11E))?
**A.** The Kd was 6.82 ± 0.53 µM.

**Q.** What about the “N (sites)” value (CDK2 Gly11Glu (G11E); ITC, 25°C, CDK2 Gly11Glu, no cyclin) of the same molecule?
**A.** Its value is 0.866 sites.

**Q.** And the ΔH (CDK2 Gly11Glu (G11E); ITC, CDK2 Gly11Glu, no cyclin)?
**A.** Its ΔH is -9.45 ± 0.32 kcal/mol.

**Q.** What about the ΔS (CDK2 Gly11Glu (G11E); ITC, CDK2 Gly11Glu, no cyclin) of the same molecule?
**A.** Its ΔS is −8.05 ± 1.23 cal/mol/K.

**Q.** And the ΔG (CDK2 Gly11Glu (G11E); ITC, CDK2 Gly11Glu, no cyclin, ΔG = ΔH − TΔS)?
**A.** Its ΔG is -7.05 ± 0.05 kcal/mol.

**Q.** What about the “more potent against CDK11 than against CDK7” value (CDK7) of the same molecule?
**A.** Its value is 10 X.

**Q.** And the “enhancement of binding of CDK2 to OTS964 in the presence versus absence of cyclin A” value (CDK2-cyclin A Wild-type; ITC KD)?
**A.** The value was 7 fold.

**Q.** What about the “N (sites)” value (CDK2-cyclin A Wild-type; ITC, 25°C, CDK2 wild-type with cyclin A) of the same molecule?
**A.** The value was 1.00 sites.

**Q.** What about the ΔH (CDK2-cyclin A Wild-type; [6]) of the same molecule?
**A.** Its ΔH is -8.64 ± 1.06 kcal/mol.

**Q.** What about the ΔS (CDK2-cyclin A Wild-type; [6]) of the same molecule?
**A.** The ΔS was −2.64 ± 2.99 cal/mol/K.

**Q.** What about the ΔG (CDK2-cyclin A Wild-type; ITC, CDK2 wild-type with cyclin A, ΔG = ΔH − TΔS) of the same molecule?
**A.** Its ΔG is -7.85 ± 0.18 kcal/mol.

**Q.** And the Kd (CDK2-cyclin A Wild-type; ITC, 25°C, CDK2 wild-type with cyclin A, n=2)?
**A.** The Kd was 1820 ± 500 nM.

**Q.** What about the Kd (CDK2-cyclin A Wild-type; ITC, CDK2 in the presence of cyclin A) of the same molecule?
**A.** Its Kd is 1800 ± 500 nM.

**Q.** What about the Kd (CDK2 Wild-type) of the same molecule?
**A.** The Kd was 16.3 ± 1.7 µM.

**Q.** What about the “weaker binding than monomeric CDK11” value (CDK2 Wild-type; ITC KD, CDK2 without cyclin vs monomeric CDK11) of the same molecule?
**A.** Its value is ~ 250 fold.

**Q.** What about the “N (sites)” value (CDK2 Wild-type; ITC, 25°C, CDK2 wild-type, no cyclin) of the same molecule?
**A.** Its value is 0.704 sites.

**Q.** And the ΔH (CDK2 Wild-type; ITC, CDK2 wild-type, no cyclin)?
**A.** Its ΔH is -9.12 ± 0.60 kcal/mol.

**Q.** And the ΔS (CDK2 Wild-type; ITC, CDK2 wild-type, no cyclin)?
**A.** Its ΔS is −8.66 ± 1.80 cal/mol/K.

**Q.** And the ΔG (CDK2 Wild-type; ITC, CDK2 wild-type, no cyclin, ΔG = ΔH − TΔS)?
**A.** The ΔG was -6.54 ± 0.06 kcal/mol.

**Q.** What about the Kd (CDK2 Phe80Met (F80M)) of the same molecule?
**A.** Its Kd is 32.4 ± 1.9 µM.

**Q.** What about the “N (sites)” value (CDK2 Phe80Met (F80M); ITC, 25°C, CDK2 Phe80Met, no cyclin) of the same molecule?
**A.** The value was 0.804 sites.

**Q.** What about the ΔS (CDK2 Phe80Met (F80M); ITC, CDK2 Phe80Met, no cyclin) of the same molecule?
**A.** Its ΔS is −19.1 ± 1.1 cal/mol/K.

**Q.** What about the ΔG (CDK2 Phe80Met (F80M); ITC, CDK2 Phe80Met, no cyclin, ΔG = ΔH − TΔS) of the same molecule?
**A.** The ΔG was 17.5 ± 0.6 kcal/mol.

**Q.** What about the Kd [2] of the same molecule?
**A.** Its Kd is 4.98 ± 0.44 µM.

**Q.** And the “N (sites)” value ([2]; ITC, 25°C, CDK2 Phe80Met with cyclin A)?
**A.** Its value is 1.28 sites.

**Q.** And the ΔH [2, 7]?
**A.** Its ΔH is -9.69 ± 0.08 kcal/mol.

**Q.** What about the ΔS [2, 7] of the same molecule?
**A.** The ΔS was −8.23 ± 0.44 cal/mol/K.

**Q.** And the ΔG ([2]; ITC, CDK2 Phe80Met with cyclin A, ΔG = ΔH − TΔS)?
**A.** The ΔG was -7.24 ± 0.05 kcal/mol.

**Q.** What about the Kd (CDK11 Gly223Ser) of the same molecule?
**A.** The Kd was 853 ± 56 nM.

**Q.** What about the Kd (CDK2 Ala144Gly (A144G)) of the same molecule?
**A.** Its Kd is 16 ± 4.6 µM.

**Q.** What about the “N (sites)” value (CDK2 Ala144Gly (A144G); ITC, 25°C, CDK2 Ala144Gly, no cyclin) of the same molecule?
**A.** The value was 0.554 sites.

**Q.** And the ΔH (CDK2 Ala144Gly (A144G); ITC, CDK2 Ala144Gly, no cyclin)?
**A.** Its ΔH is -10.6 ± 1.2 kcal/mol.

**Q.** And the ΔS (CDK2 Ala144Gly (A144G); ITC, CDK2 Ala144Gly, no cyclin)?
**A.** Its ΔS is −13.4 ± 4.5 cal/mol/K.

**Q.** And the ΔG (CDK2 Ala144Gly (A144G); ITC, CDK2 Ala144Gly, no cyclin, ΔG = ΔH − TΔS)?
**A.** The ΔG was -6.56 ± 0.17 kcal/mol.

**Q.** What about the Kd (CDK11 G223A/E89G/M160F) of the same molecule?
**A.** The Kd was 320 ± 66 nM.

**Q.** What about the Kd (CDK11 Glu89Gly (E89G)) of the same molecule?
**A.** The Kd was 50.9 ± 3.3 nM.

**Q.** And the Kd [3]?
**A.** Its Kd is 65.4 ± 18 nM.

**Q.** And the Kd (CDK11 Met160Phe (M160F))?
**A.** Its Kd is 556 ± 26 nM.

**Q.** What about the “binding to other CDKs tested” value (other CDKs; KINOMEscan panel of CDKs) of the same molecule?
**A.** The value was “no apparent binding”.

**Q.** And the Kd (other CDKs; other CDKs)?
**A.** Its Kd is > 3000 nM.

**Q.** And the “higher affinity for CDK11 than other CDKs” value (other CDKs)?
**A.** Its value is “at least 75 fold”.

**Q.** And the Kd [4]?
**A.** The Kd was 3.03 ± 0.15 µM.

**Q.** And the “N (sites)” value ([4]; ITC, 25°C, CDK2 Ala144Gly with cyclin A)?
**A.** Its value is 1.04 sites.

**Q.** And the ΔH [4, 8]?
**A.** Its ΔH is -6.92 ± 0.01 kcal/mol.

**Q.** And the ΔS [4, 8]?
**A.** The ΔS was 2.04 ± 0.11 cal/mol/K.

**Q.** What about the ΔG ([4]; ITC, CDK2 Ala144Gly with cyclin A, ΔG = ΔH − TΔS) of the same molecule?
**A.** The ΔG was -7.53 ± 0.03 kcal/mol.

**Q.** And the Kd [5]?
**A.** Its Kd is 621 ± 16 nM.

**Q.** And the “N (sites)” value ([5]; ITC, 25°C, CDK2 Gly11Glu with cyclin A)?
**A.** Its value is 1.16 sites.

**Q.** And the ΔH [5, 9]?
**A.** Its ΔH is -7.13 ± 0.21 kcal/mol.

**Q.** And the ΔS [5, 9]?
**A.** Its ΔS is 4.48 ± 0.76 cal/mol/K.

**Q.** What about the ΔG ([5]; ITC, CDK2 Gly11Glu with cyclin A, ΔG = ΔH − TΔS) of the same molecule?
**A.** The ΔG was -8.47 ± 0.02 kcal/mol.

**Q.** And the Kd (CDK11 Gly223Ala (G223A))?
**A.** The Kd was 31.7 ± 13.8 nM.
